For 28 molecules, IC50 and inhibition results are on record in ChEMBL document CHEMBL1146752, “Oxamyl dipeptide caspase inhibitors developed for the treatment of stroke” (Bioorg Med Chem Lett, 2004).

What is called pIC50 is −log10 of the IC50, conventionally taken in molar units. A high value points to a small IC50. By inhibition is commonly meant the percentage by which the read-out fell short of the control. Higher therefore signals a response far below the control.

pIC50: −log10 of the molar value. Where only a bound is given, the exact number is not on record here.

In one assay the target is T1, Caspase-9 (Homo sapiens, UniProt P55211).
T1 sequence (P55211 whole entry): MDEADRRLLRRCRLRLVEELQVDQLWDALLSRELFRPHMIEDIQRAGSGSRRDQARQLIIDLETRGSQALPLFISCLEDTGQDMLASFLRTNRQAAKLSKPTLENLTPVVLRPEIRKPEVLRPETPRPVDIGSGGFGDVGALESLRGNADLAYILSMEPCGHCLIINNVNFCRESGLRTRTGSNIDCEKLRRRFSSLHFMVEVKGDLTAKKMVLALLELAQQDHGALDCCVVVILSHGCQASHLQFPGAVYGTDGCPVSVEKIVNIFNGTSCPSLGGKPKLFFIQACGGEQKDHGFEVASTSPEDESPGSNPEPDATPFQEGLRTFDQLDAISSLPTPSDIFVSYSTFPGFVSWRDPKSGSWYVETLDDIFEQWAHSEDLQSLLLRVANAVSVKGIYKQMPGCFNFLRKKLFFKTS
Put plainly: Binding affinity towards human Caspase-9.

Assay [1] is filed under the species Homo sapiens. The experiment in a line: Inhibitory activity against human monocyte at the concentration of 10 uM. It counts as functional. In short, it runs like this:
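Human monocyte caspase-1-dependent cellular assay. Compound tested at a single 10 µM concentration. Read-out is percent inhibition.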

The subject of another assay is THP-1. Put plainly: Inhibitory activity evaluated against human THP-1 cell line in cellular assay. It counts as functional, cell-based. In short, it runs like this:
(§1)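 Human cells (monocytes; THP-1 line) in a caspase-1-dependent cellular assay run for 24 h at 37 °C. Read-out is IC50 (µM).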

A further assay relates to Jurkat. Put plainly: Inhibitory activity evaluated against human jurkat cell line in cellular assay. It counts as functional, cell-based. In short, it runs like this: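 Human Jurkat cells, in an assay where caspase-8 is relevant but other caspases also contribute. Run for 24 h at 37 °C. Read-out is IC50 (µM).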
The species named for the next assay is Rattus norvegicus. Put plainly: Inhibitory activity evaluated against rat Con A embryonic cortical neurons in cellular assay. It counts as functional.
A further assay concerns SKW 6.4. Put plainly: Inhibitory activity was evaluated against human SKW 6.4 cell line in cellular assay. It counts as functional, cell-based. In short, it runs like this:
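Cellular assay (Con A; SKW 6.4 cells) run for 24 h at 37 °C. Read-out is IC50 (µM).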

The species named for assay [2] is Homo sapiens. The experiment in a line: Inhibitory activity against human monocyte. It counts as functional. In short, it runs like this: as §1

On Caspase-9, `CC(C)C[C@H](NC(=O)CNc1cccc2ccccc12)C(=O)N[C@H](C=O)CC(=O)O` gave a pIC50 of 6.80. For the same molecule, the inhibition at 10 µM in the assay listed under Homo sapiens [1] was 18%.
As for `CCCCCCCNC(=O)C(=O)N[C@H](C(=O)N[C@@H](CC(=O)O)C(=O)COc1c(F)c(F)cc(F)c1F)C(C)C`, the pIC50 in the assay with THP-1 is 5.11; in the assay with Jurkat, 5.89; in the assay filed under Rattus norvegicus, 5.15; in the assay with SKW 6.4, 5.11.
Regarding `CC(C)[C@H](NC(=O)C(=O)Nc1ccccc1C(F)(F)F)C(=O)N[C@@H](CC(=O)O)C(=O)COc1c(F)c(F)cc(F)c1F`, the pIC50 was 6.09 in the assay on THP-1, 8.77 in the assay with Jurkat, 6.19 in the assay filed under Rattus norvegicus and 6.64 in the assay on SKW 6.4.
The matching figures for `CC(C)[C@H](NC(=O)C(=O)NNc1ccccc1)C(=O)N[C@@H](CC(=O)O)C(=O)COc1c(F)c(F)cc(F)c1F`: 5.18, 5.63, 4.70 and 5.00.
As for `COc1cc(CNC(=O)C(=O)N[C@H](C(=O)N[C@@H](CC(=O)O)C(=O)COc2c(F)c(F)cc(F)c2F)C(C)C)cc(OC)c1OC`, the pIC50 was 5.46 in the assay with THP-1, 5.81 with Jurkat, 5.05 in the assay listed under Rattus norvegicus and 4.74 with SKW 6.4.
The matching figures for `CC(C)[C@H](NC(=O)C(=O)Nc1ccccc1Cl)C(=O)N[C@@H](CC(=O)O)C(=O)COc1c(F)c(F)cc(F)c1F`: 6.80, 7.80, 6.52 and 6.96.
Regarding `CC(C)[C@H](NC(=O)C(=O)NCCc1ccccc1)C(=O)N[C@@H](CC(=O)O)C(=O)COc1c(F)c(F)cc(F)c1F`, the pIC50 in the assay with THP-1 is 7.10; with Jurkat, 5.33; in the assay listed under Rattus norvegicus, 5.46; in the assay with SKW 6.4, 6.21.
The matching figures for `CC(C)[C@H](NC(=O)C(=O)Nc1ccccc1I)C(=O)N[C@@H](CC(=O)O)C(=O)COc1c(F)c(F)cc(F)c1F`: 5.82, 7.09, 6.00 and 5.81.
On the same counts, the results for `CCCCCCCc1ccc(NC(=O)C(=O)N[C@H](C(=O)N[C@@H](CC(=O)O)C(=O)COc2c(F)c(F)cc(F)c2F)C(C)C)cc1` are 5.18, 6.57, less than 4.30 and 4.89.
For `CC(C)[C@H](NC(=O)C(=O)Nc1ccccc1-c1ccccc1)C(=O)N[C@@H](CC(=O)O)C(=O)COc1c(F)c(F)cc(F)c1F`, the pIC50 in the assay with THP-1 was 6.80; with Jurkat, 6.70; in the assay listed under Rattus norvegicus, 5.60; in the assay on SKW 6.4, 6.32.
On the same counts, the results for `CC(C)[C@H](NC(=O)C(=O)Nc1c(Cl)c(Cl)cc(Cl)c1Cl)C(=O)N[C@@H](CC(=O)O)C(=O)COc1c(F)c(F)cc(F)c1F` are 5.98, 6.66, 6.18 and 6.39.
On to `CC(C)[C@H](NC(=O)C(=O)Nc1cccc2cc3ccccc3cc12)C(=O)N[C@@H](CC(=O)O)C(=O)COc1c(F)c(F)cc(F)c1F`, for which the pIC50 in the assay on THP-1 is 6.66; in the assay with Jurkat it was 8.00; in the assay filed under Rattus norvegicus, 6.07; with SKW 6.4 it was 5.71.
For the molecule `CC(C)C[C@H](NC(=O)C(=O)Nc1cccc2ccccc12)C(=O)N[C@H](C=O)CC(=O)O`, the results for the pIC50 at Caspase-9 and in the assay filed under Homo sapiens [2] were 6.64 and 5.51, respectively. In the assay filed under Homo sapiens [1], the inhibition at 10 µM was determined as 79%.
As to `CNC(=O)C(=O)N[C@H](C(=O)N[C@@H](CC(=O)O)C(=O)COc1c(F)c(F)cc(F)c1F)C(C)C`, the pIC50 with THP-1 is 5.91; in the assay on Jurkat, 6.96; in the assay listed under Rattus norvegicus, 5.15; in the assay with SKW 6.4, 5.98.
Take `CC(C)[C@H](NC(=O)C(=O)NC12CC3CC(CC(C3)C1)C2)C(=O)N[C@@H](CC(=O)O)C(=O)COc1c(F)c(F)cc(F)c1F`: the pIC50 was 5.75 in the assay on THP-1, 5.75 in the assay with Jurkat, 5.46 in the assay filed under Rattus norvegicus and 6.14 in the assay on SKW 6.4.
On to `CC(C)[C@H](NC(=O)C(=O)Nc1cccc(Oc2ccccc2)c1)C(=O)N[C@@H](CC(=O)O)C(=O)COc1c(F)c(F)cc(F)c1F`, for which the pIC50 with THP-1 is 5.73; in the assay on Jurkat it was 5.94; in the assay filed under Rattus norvegicus it was 5.96; in the assay with SKW 6.4, 5.70.
For `CC(C)[C@H](NC(=O)C(=O)Nc1ccccc1F)C(=O)N[C@@H](CC(=O)O)C(=O)COc1c(F)c(F)cc(F)c1F`, the pIC50 with THP-1 is 6.17; in the assay with Jurkat it was 7.01; in the assay filed under Rattus norvegicus, 6.01; in the assay on SKW 6.4, 6.30.
Turning to `CC(C)[C@H](NC(=O)C(=O)NN(C(=O)c1ccccc1)c1ccccc1)C(=O)N[C@@H](CC(=O)O)C(=O)COc1c(F)c(F)cc(F)c1F`, the pIC50 was 6.20 in the assay on THP-1, 7.15 in the assay on Jurkat, 5.64 in the assay filed under Rattus norvegicus and 5.70 in the assay on SKW 6.4.
Regarding `CC(C)[C@H](NC(=O)C(=O)Nc1cccc2c1CCCC2)C(=O)N[C@@H](CC(=O)O)C(=O)COc1c(F)c(F)cc(F)c1F`, the pIC50 is 5.96 in the assay on THP-1, 6.76 with Jurkat, 5.70 in the assay listed under Rattus norvegicus and 5.97 with SKW 6.4.
The matching figures for `CC(C)[C@H](NC(=O)C(=O)NC1CCCCC1)C(=O)N[C@@H](CC(=O)O)C(=O)COc1c(F)c(F)cc(F)c1F`: 6.14, 7.22, 5.21 and 5.75.
On the same counts, the results for `CC(C)[C@H](NC(=O)C(=O)Nc1ccc2ccccc2c1)C(=O)N[C@@H](CC(=O)O)C(=O)COc1c(F)c(F)cc(F)c1F` are 6.15, 9.15, 5.48 and 6.42.
The matching figures for `CC(C)[C@H](NC(=O)C(=O)Nc1ccccc1C(C)(C)C)C(=O)N[C@@H](CC(=O)O)C(=O)COc1c(F)c(F)cc(F)c1F`: 5.73, 8.66, 5.25 and 6.47.
In the case of `CC(C)[C@H](NC(=O)C(=O)Nc1cnccn1)C(=O)N[C@@H](CC(=O)O)C(=O)COc1c(F)c(F)cc(F)c1F`, the pIC50 in the assay on THP-1 was 5.84; in the assay with Jurkat it was 6.77; in the assay filed under Rattus norvegicus, 5.23; in the assay with SKW 6.4, 4.72.
On the same counts, the results for `CC(C)[C@H](NC(=O)C(=O)Nc1ccc(I)cc1F)C(=O)N[C@@H](CC(=O)O)C(=O)COc1c(F)c(F)cc(F)c1F` are 6.39, 8.00, 6.15 and 6.82.
In the case of `CC(C)C[C@H](NC(=O)COc1cccc2ccccc12)C(=O)N[C@H](C=O)CC(=O)O`, the pIC50 at Caspase-9 was 5.57. In the assay filed under Homo sapiens [1], this molecule gave an inhibition at 10 µM of 17%.
On to `CC(C)[C@H](NC(=O)C(=O)Nc1c(F)cc(F)c(F)c1F)C(=O)N[C@@H](CC(=O)O)C(=O)COc1c(F)c(F)cc(F)c1F`, for which the pIC50 is 6.57 with THP-1, 6.96 with Jurkat, 5.68 in the assay filed under Rattus norvegicus and 6.24 with SKW 6.4.
The matching figures for `CC(C)[C@H](NC(=O)C(=O)Nc1ccc(F)cc1)C(=O)N[C@@H](CC(=O)O)C(=O)COc1c(F)c(F)cc(F)c1F`: 5.92, 7.72, 5.70 and 6.04.
On the same counts, the results for `CC(C)[C@H](NC(=O)C(=O)Nc1ccccn1)C(=O)N[C@@H](CC(=O)O)C(=O)COc1c(F)c(F)cc(F)c1F` are 5.84, 6.85, 5.03 and 5.66.
